The record followed here is ChEMBL document CHEMBL4513216, “Probing the Open Global Health Chemical Diversity Library for Multistage-Active Starting Points for Next-Generation Antimalarials” (ACS Infect Dis, 2020).

The data set is described as follows: Toxicity liver stage against HepG2, at 10uM. Format: cell-based. The arrangement: test concentration 10 uM, cell line HepG2-A16-CD81EGFP. The settings on record: human, HepG2-A16-CD81EGFP cells; read-out: INHIBITION
In a few lines: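 Uninfected HepG2-A16-CD81EGFP cells, 3 × 10^3 per well, 1536-well, plated on prespotted compound at 10 μM final, parasite-free screening media added to match infected plates; puromycin 10 μM positive, DMSO 0.5% negative; run in parallel with 48 h PbLuc assay at 37 °C, 5% CO2; viability by CellTiter-Glo luminescence, normalized to controls.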
With `Cc1ccc(N2CCCC3(CCN(C(=O)c4sccc4C)C3)C2)nn1` (stereo not drawn), the cytotoxicity at 10 µM was -107%.
In the case of `Cc1cc(C)n(Cc2cc(C(=O)N3CCCCC3c3nccs3)n[nH]2)n1` (stereo not drawn) it was 13.8%; in that of `NCc1cnc(Nc2ccccc2)nc1`, 8.55%; in that of `CC(=O)N1CCC(c2cc3c(ncn3C)c(-c3cnn(C)c3)n2)CC1`, 0.472%.
To `CCCn1c(C)c(CC(=O)NCC(N)=O)c2c1CC(C)(C)CC2=O` belongs 2.03%; to `CC(c1ncc(-c2ccccc2)o1)N1CCN(C(=O)N(C)C)CC1` (stereo not drawn), -12.1%.
To `CCc1sc(-c2nnc(CNC(C)Cn3cc(C)cn3)o2)cc1C` (stereo not drawn) belongs 0.493%; to `Cc1nn(C)c(N2CCOCC2)c1CNCc1ccc(CO)c(F)c1`, -14.5%.
`Cc1cccc2c(=O)n(C(C)Cc3cccnc3)cnc12` (stereo not drawn): the cytotoxicity at 10 µM was -13.5%.
To `Cc1cc(C)c(CNC(=O)C(C)Oc2ccccc2F)c(=O)[nH]1` (stereo not drawn) belongs 6.99%; to `O=C(O)[C@@H]1CN(CC(=O)N2CCCCC2)C[C@H]1c1ccc(F)cc1`, -3.95%; to `NC(=O)c1ccc(CN2CCC(N3CCCC3)CC2)cc1`, -2.3%.
To `CCN(CCNC(=O)C1CCCN(C(C)=O)C1)c1ccccc1C` (stereo not drawn) belongs 4.87%.
In the case of `N[C@H]1CN(C(=O)CCC(F)(F)F)C[C@@H]1c1ccccc1` it was 6.95%; in that of `c1ccc(-c2n[nH]c(CCNc3nnc(C4CCC4)o3)n2)cc1`, 0.677%; in that of `Cc1noc(C)c1CN1CCN(Cc2nccn2C)C(C)C1` (stereo not drawn), -5.38%.
Consider `CC1CCCN(Cc2c(C3CC3)n(CC(=O)N(C)C)c3ncccc23)C1` (stereo not drawn), for which the cytotoxicity at 10 µM turned out to be 4.04%.
In the case of `CNC(=O)C1CCCCN1C(=O)C1CCN(S(C)(=O)=O)CC1` (stereo not drawn) it was 6.03%.
In the case of `CCCc1nnc(N2CC[C@](C)(O)[C@H](C)C2)s1` it was -10.4%; in that of `CC(Nc1ncnc2c1CCNC2)c1ccc2c(c1)CCCC2` (stereo not drawn), 42%.
Take `CCn1cnnc1CNC(=O)c1cc(Cl)c(I)cc1OC`: the cytotoxicity at 10 µM is -14.4%.
In the case of `Cc1cc(Cl)ccc1NCc1ccc(C(=O)N(C)C)[nH]1` it was 7.31%; in that of `O=C(NCCc1cc(N2CCOCC2)nc(N2CCCC2)n1)C1CC1`, 6.8%.
To `Cc1cc(NC(=O)c2nn(C3CCS(=O)(=O)C3)c3c2CCCC3)no1` (stereo not drawn) belongs 3.85%; to `Cn1cc(CN2CCC3(CC2)CN(c2cccnc2)C(=O)CO3)cn1`, -103%.
To `CCc1ncc(CN2CCC3(CCCN(CC4CCC4)C3)C2)cn1` (stereo not drawn) belongs -7.07%; to `O=C(CN1CCCC1c1nc(Cc2ccc(F)cc2)no1)NC1CC1` (stereo not drawn), 20.6%; to `CN(Cc1ccc(C#N)cc1)c1ncc(C(N)=O)cc1Cl`, 18.5%.
For `Cc1cncc(C2CCN(Cc3ccsc3)CC2)n1`, the cytotoxicity at 10 µM was found to be 4.86%.
To `CCc1ncnc2c1CCN(S(=O)(=O)c1ccccc1)CC2` belongs -96.8%.
In the case of `COc1ncccc1CNC(=O)NCCNS(C)(=O)=O`, the cytotoxicity at 10 µM is -14.4%.
In the case of `Cc1noc(C)c1CN(C)C(=O)CCOc1ccc(Cl)cc1` it was -2.51%.
In the case of `COCCN1C[C@@H]2CN(Cc3ccc(F)cc3)C[C@@H]2C1=O` it was -0.744%; in that of `CC(c1cccc(-c2ncc(C#N)c(N)n2)c1)N(C)C` (stereo not drawn), -7.3%; in that of `CCn1cc(CN2CCCN(C(=O)C3=NN(C)C(=O)CC3)CC2)cn1`, 3.54%.
As for `Cc1nocc1C(=O)N1CCCC2(CCN(c3ccsc3)C2=O)C1` (stereo not drawn), the cytotoxicity at 10 µM was -129%.
To `CNC(=O)Nc1cc(-c2ccccc2C)nn1CCO` belongs 7%; to `COc1cc(C#N)ccc1OCCN1CCC(n2ccnc2)CC1`, 2.75%; to `N#Cc1cnn(C(=O)CCCOc2ccccc2Cl)c1N`, -1.34%.
In the case of `Cc1nn(C)c2c(NCCCn3cccn3)ncnc12` it was -0.472%.
In the case of `CN(C)c1ncc(-c2ccncc2)c(CCNC(=O)C2CC2)n1` it was 0.05%; in that of `CC(C)(CO)Nc1c(NCc2ccccn2)c(=O)c1=O`, 0.122%; in that of `Cc1cnn(CC2CN(CC(=O)NCCc3cccs3)CCO2)c1` (stereo not drawn), 1.88%.
On to `CSc1ccccc1NC(=O)CCN1CCC(C(=O)N(C)C)CC1`, for which the cytotoxicity at 10 µM stood at 6.47%.
Take `CSCC[C@H]1CN2CCC[C@H]2CN1Cc1coc2ccc(C)cc2c1=O`: the cytotoxicity at 10 µM was -1.04%.
As for `Cc1ccc(C)c(CC(=O)Nc2cccc(C(=O)N(C)C)n2)c1`, the cytotoxicity at 10 µM was -6.56%.
To `CC(C)=CCC1(CO)CCCN(S(=O)(=O)N2CCCC2)C1` (stereo not drawn) belongs -3.38%; to `Cn1nccc1CNC(=O)C1CCCCC1`, 7.89%.
Take `CCN1CCc2[nH]nc(C(=O)N3CCCC3C)c2C1` (stereo not drawn): the cytotoxicity at 10 µM was -4.9%.
In the case of `CCn1cc(CN2CCCC2c2nc(-c3ccccc3)no2)cc1C#N` (stereo not drawn) it was 0.165%; in that of `CN1CCC2(CC1)CN(CC1CC1)CC21CCNC1=O` (stereo not drawn), 2.02%.
As to `O=C(CCc1nnc(-c2ccsc2)o1)NCC1CCN(C2CC2)C1` (stereo not drawn), the cytotoxicity at 10 µM is -1.73%.
Take `Cc1csc(N2CCN(Cc3nnsc3Cl)CC2C)n1` (stereo not drawn): the cytotoxicity at 10 µM is -59.9%.
To `O=C(C1SCCc2ccccc21)N1CCC(O)CC1` (stereo not drawn) belongs 0.0013%.
In the case of `COc1ncc(C)cc1NC(=O)COCC(F)(F)F` it was -5.42%.
In the case of `Cc1ccc(CNC(=O)c2cc(C)n(C)n2)o1` it was 0.25%; in that of `Cn1ccnc1N1CCN(C(=O)Cc2ccccc2)CC1`, 3.13%; in that of `Cc1nc2n(n1)CC(Nc1cc(C(F)(F)F)nc3ncnn13)CC2` (stereo not drawn), -1.27%.
Regarding `CC(=O)Nc1nc(CN2CCCCC2Cn2cccn2)cs1` (stereo not drawn), the cytotoxicity at 10 µM was -6.7%.
To `O=C1NCCN(C(=O)c2cn3ccsc3n2)C1c1cccc(F)c1` (stereo not drawn) belongs -5.18%; to `Cc1ccc2c(c1)OC(C)CN2C(=O)c1c[nH]c(C)cc1=O` (stereo not drawn), 2.36%.
In the case of `CCNC(=O)[C@@H]1C[C@@H](NC(=O)Cc2ccncc2)CN1Cc1ccsc1` it was -0.368%.
To `CC(Cn1ccnc1)NC(=O)NCCc1ccc2c(c1)OCCO2` (stereo not drawn) belongs -1.35%; to `Cn1c(CN2CCOCC2)nnc1C1CCCN(C(=O)CCC2CC2)C1` (stereo not drawn), 6.72%; to `Brc1ccc2[nH]c3c(c2c1)CCCC3c1nn[nH]n1` (stereo not drawn), 4.49%.
Turning to `COCC(=O)N1C[C@H]2CNC[C@@]2(C(=O)NCc2cccc3[nH]ccc23)C1`, the cytotoxicity at 10 µM came out at 6.65%.
In the case of `O=C(Cc1ccc2c(c1)OCO2)N1CCCN(c2ccccc2)CC1` it was -2.84%; in that of `O=C(c1cccc2cc[nH]c12)N1CCC2(CCOC2)C1` (stereo not drawn), -152%; in that of `CC(C)Nc1nc(N2CCCC2)nc2c1CN(C)CC2`, -0.376%.
To `Cc1cc(NC(=O)NCc2nncn2C)ccc1OC(C)C` belongs 6.23%; to `CNc1cc2c(nn1)CCN(C(=O)c1ccc(-n3cccn3)nc1)C2`, -4.78%; to `O=c1ccn(Cc2nc(-c3ccccc3F)cs2)c(=O)[nH]1`, -1.2%.
In the case of `N#CC1CCN(C(=O)NCCc2ccc(Cl)s2)CC1` it was -16.1%; in that of `O=C(NCCCn1nc2ccccn2c1=O)NCC(C1CC1)C1CC1`, 6.01%.
In the case of `O=C(COCc1ccccc1)Nc1ccccn1`, the cytotoxicity at 10 µM is -27.7%.
With `COc1cc(CCC(=O)NC2CCCN(C)C2)ccc1OCC(F)(F)F` (stereo not drawn), the cytotoxicity at 10 µM is -4.54%.
For `O=C(NCC(O)c1ccccc1Cl)c1cccc(-n2cnnn2)c1` (stereo not drawn), the cytotoxicity at 10 µM is -15.6%.
To `Cc1ccc(CNc2ccn(CCC(N)=O)n2)c(Br)c1` belongs -1.65%; to `CC(=O)N[C@@H]1CN(C(=O)c2cc(C)oc2C)C[C@H]1c1ccc(C)o1`, -10.6%; to `c1cc(CN2CCC(c3ccncc3)CC2)cc(Cn2cccn2)c1`, -10.1%.
Take `CCS(=O)(=O)N1CCc2cc(C(=O)NC)c(NCC(C)C)nc2CC1`: the cytotoxicity at 10 µM was -149%.
To `O=C(c1ccsc1)N1CCOC2(CCN(Cc3cccnc3)CC2)C1` belongs -3.12%; to `CC(C)Cc1noc(CN2CCOCC2)n1`, -2.27%; to `COc1cccc(S(=O)(=O)N2C[C@@H](O)[C@H](N(C)C)C2)c1`, 5.76%.
In the case of `NC(=O)NCC(=O)N1CCCC(c2nccn2CC2CCC2)C1` (stereo not drawn) it was -4.59%; in that of `CCOc1ccc2oc(-c3cn(C)nc3C)c(O)c(=O)c2c1`, 7.72%.
In the case of `COCc1nc(N(C)C)ncc1C(=O)NC(C)c1ccccc1` (stereo not drawn) it was 6.03%; in that of `CSCC(=O)N[C@H]1CC[C@H](Nc2nccc(-c3cccnc3)n2)C1`, 9.87%.
Regarding `CCc1[nH]ncc1C(=O)N1CCCC(n2nc(C)nc2C)C1` (stereo not drawn), the cytotoxicity at 10 µM was -6.02%.
On to `Fc1cccc(-n2nc(C3CC3)nc2CCn2cnnn2)c1`, for which the cytotoxicity at 10 µM was -0.174%.
As to `CCN(Cc1ccccc1Cl)Cn1nc(C)c2c(C)onc2c1=O`, the cytotoxicity at 10 µM is -2.34%.
To `Cc1ccc(NCc2ccccc2C#N)cc1-n1cnnn1` belongs 4.25%.
On to `COc1ccc(C2CC(=O)Oc3cc(C)[nH]c(=O)c32)c(OC)c1` (stereo not drawn), for which the cytotoxicity at 10 µM is -3.4%.
In the case of `Cc1nn(C)cc1S(=O)(=O)NCC(c1ccccc1)N1CCCCCC1` (stereo not drawn) it was -13.6%; in that of `Cc1ccc(CN(CCCn2ccnc2)Cc2cnc(N(C)C)nc2)s1`, -12.6%.
To `CC(C)NC(=O)Nc1ccc2c(c1)ncn2CC(=O)NCCN(C)C` belongs -8.15%.
In the case of `COc1cc(OC)cc(N2CCC(NCc3occc3C)C2=O)c1` (stereo not drawn) it was 0.995%; in that of `O=C(O)c1nnn(-c2ccccc2F)c1-c1ccncc1`, 10.2%.
